# According to ChEMBL document CHEMBL5154797 (Eur J Med Chem, 2022):
# Tests used:
# Huh-7 = test: Cytotoxicity against human HuH-7 cells assessed as reduction in cell viability incubated for 24 hrs by microplate reader assay; format: functional
# Lyssavirus rabies = test: Antirabies activity against rabies CVS infected in golden hamster BSR cells preincubated for 1 hr followed by mixing of cells measured after 24 hrs by inverted fluorescence microscope analysis; format: functional, organism-based
# [1] = Cytotoxicity against golden hamster BSR cells assessed as reduction in cell viability incubated for 24 hrs by microplate luminometer method; format: toxicity, cell-based, Mesocricetus auratus; conditions: for CC50: bsr, 24 h; for CC50 at 24 h: BSR cells
# Method in brief: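 BSR cells given serial dilutions from 200 μM, with medium in place of virus. After 24 h at 37 °C, viability was read by luminometer and CC50 calculated.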
# SARS-CoV-2 = test: Antiviral activity against S-protein based pseudotyped SARS-CoV-2 infected in Huh7 cells measured after 24 hrs by bright-Glo luciferase assay; format: functional, organism-based; conditions: Severe acute respiratory syndrome coronavirus 2, Huh-7, 24 h
# Method in brief: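 Serial dilutions from 200 μM were held with pseudotyped SARS-CoV-2 (1.3 × 10^4 TCID50) at 37 °C for 1 h, then mixed with Huh7 cells (2000 cells/well) and incubated 24 h. EC50 was calculated from bioluminescence intensity.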
# [2] = Selectivity index, ratio of CC50 for cytotoxicity against golden hamster BSR cells to EC50 for antirabies activity against Rabies virus infected in golden hamster BSR cells; format: toxicity, cell-based; conditions: read-out: Selectivity Index
# [3] = Selectivity index, ratio of CC50 for cytotoxicity against human Huh7 cells to EC50 for antiviral activity against S-protein based pseudotyped SARS-CoV-2 infected in Huh7 cells; format: functional
Structure (SMILES),CC50 (Huh-7) [µM],EC50 (Lyssavirus rabies) [µM],CC50 [1] [µM],EC50 (SARS-CoV-2) [µM],selectivity ratio [2],Selectivity Index [3],CC50 at 24 h [1] [µM]
COc1ccc(-n2c3c/c(=N\C4CCC(OC)CC4)c(Nc4ccc(F)cc4)cc-3nc3ccccc32)cn1 (stereo not given),51.3,2.55,84.4,< 10,33.1,>5.1,
COc1ccc(Nc2cc3nc4ccccc4n(-c4ccc(Cl)cc4)c-3c/c2=N\C(C)C)cn1,> 267,2.29,35.4,153,15.5,>1.7,
CC(C)/N=c1\cc2n(-c3ccc(F)cc3)c3ccccc3nc-2cc1Nc1ccc(Cl)cc1,17,4.02,,29.6,55.6,0.6,223
COc1ccc(Nc2cc3nc4ccccc4n(-c4ccc(Cl)cc4)c-3c/c2=N\C(C)C)cc1,88.9,6.86,130,16.6,19,5.4,
COc1ccc(-n2c3c/c(=N\C4CC4)c(Nc4ccc(F)cc4)cc-3nc3ccccc32)cn1,88.9,13.2,107,33.1,8.1,2.7,
CCC/N=c1\cc2n(-c3ccc(Cl)cc3)c3ccccc3nc-2cc1Nc1ccc(Cl)cc1,107,24.9,,39.3,13,2.7,323
COc1ccc(Nc2cc3nc4ccccc4n(-c4ccccc4)c-3c/c2=N\C(C)C)cn1,22.7,5.03,107,13.5,21.2,1.7,
CCC/N=c1\cc2n(-c3ccc(Cl)cc3)c3ccccc3nc-2cc1Nc1ccc(F)cc1,14.9,1.67,54.5,10.3,32.6,1.5,
COc1ccc(-n2c3c/c(=N\C(C)C)c(Nc4ccccc4)cc-3nc3ccccc32)cn1,< 10,12.3,,< 10,26.3,,323
COc1ccc(-n2c3c/c(=N\C(C)C)c(Nc4ccc(Cl)cc4)cc-3nc3ccccc32)cn1,51.3,5.03,107,< 10,21.3,>5.1,
CCC/N=c1\cc2n(-c3ccc(OC)nc3)c3ccccc3nc-2cc1Nc1ccc(F)cc1,< 10,1.4,107,< 10,76.4,,
CC(C)/N=c1\cc2n(-c3ccccc3)c3ccccc3nc-2cc1Nc1ccccc1,177,10.7,,17.2,30.1,10.2,323
CCC/N=c1\cc2n(-c3ccccc3)c3ccccc3nc-2cc1Nc1ccccc1,35.6,0.76,14.4,< 10,19,>3.5,
CC(C)/N=c1\cc2n(-c3ccc(F)cc3)c3ccccc3nc-2cc1Nc1ccc(F)cc1,267,2.29,,81.1,134,3.3,314
N=c1cc2n(-c3ccc(Cl)cc3)c3ccccc3nc-2cc1Nc1ccc(Cl)cc1,,20.6,35.4,,1.7,,
Clc1ccc(Nc2cc3nc4ccccc4n(-c4ccc(Cl)cc4)c-3c/c2=N\C2CC2)cc1,> 267,22.7,,141,14.2,>1.9,
CC(C)/N=c1\cc2n(-c3ccc(Cl)cc3)c3ccccc3nc-2cc1Nc1ccc(F)cc1,40.6,4.56,,14.5,61.7,2.8,281
CC(C)/N=c1\cc2n(-c3ccccc3)c3ccccc3nc-2cc1NCc1ccccc1,< 10,1.4,107,< 10,76.4,,
COc1ccc(Nc2cc3nc4ccccc4n(-c4ccc(Cl)cc4)c-3cc2=N)c(OC)c1,16.6,35.4,,16.1,1,1,
CC(C)/N=c1\cc2n(-c3ccc(Cl)cc3)c3ccccc3nc-2cc1Nc1ccc(OC(F)(F)F)cc1,38.4,1.77,,9.98,182,3.8,
CC(C)/N=c1\cc2n(-c3ccccc3)c3ccccc3nc-2cc1Nc1ccc(Cl)cc1,16.1,1.9,42.6,< 10,22.4,>1.6,
COc1ccc(Nc2cc3nc4ccccc4n(-c4ccc(OC)nc4)c-3c/c2=N\C(C)C)cc1,17.1,13.2,,< 10,24.5,>1.7,323
N=c1cc2n(-c3ccc(Cl)cc3)c3ccccc3nc-2cc1Nc1ccccc1,< 10,20.6,35.4,< 10,1.7,,
CC(C)/N=c1\cc2n(-c3ccccc3)c3ccccc3nc-2cc1NCc1ccc(F)cc1,29.6,1.9,17.3,< 10,9.1,>2.9,
COc1ccc(Nc2cc3nc4ccccc4n(-c4ccc(Cl)cc4)c-3c/c2=N\C(C)C)c(OC)c1,13.5,6.86,120,< 10,17.6,>1.3,
COc1ccc(Nc2cc3nc4ccccc4n(-c4ccc(Cl)cc4)c-3cc2=N)cc1,> 267,106,,154,1,>1.7,
N=c1cc2n(-c3ccccc3)c3ccccc3nc-2cc1NCc1ccccc1,,35.4,,,1,,35.4
CC(C)/N=c1\cc2n(-c3ccc(Cl)cc3)c3ccccc3nc-2cc1NCc1ccc(Cl)cc1,16.1,0.76,93.1,12.4,123,1.3,
CC(C)/N=c1\cc2n(-c3ccc(Cl)cc3)c3ccccc3nc-2cc1Nc1ccccc1,154,8.44,185,40.9,21.9,3.8,
Fc1ccc(Nc2cc3nc4ccccc4n(-c4ccc(Cl)cc4)c-3c/c2=N\C2CC2)cc1,16.7,6.86,,13.5,47.1,1.2,
